Calls of active or inactive are those of the source. The calls are words filed in the database; no cut-off is given here.
Experiments:
Mus musculus [1] = experiment: Anti-neuro inflammatory activity in 5XFAD mouse assessed as reduction in Il-6 mRNA expression at 5 mg/kg/day, po for 4 weeks by RT-PCR analysis; format: functional, organism-based
In short: (§1)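 Male 5XFAD mice, 8 months old, given 5 mg/kg/day in drinking water with 1,8% 2-hydroxypropyl-β-cyclodextrin for 4 weeks. Hippocampus collected one day after behavioural testing. Trizol RNA, 2 μg reverse-transcribed, TaqMan qPCR with 18 ng cDNA per reaction. ΔΔCt normalized to housekeeping gene. n = 4-6 (Hmox1: 3-6) per group. One-way ANOVA with Dunnett.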

Mus musculus [2] = experiment: Neuroprotective activity in 5XFAD mouse assessed as urinations at 5 mg/kg/day, po for 4 weeks by open field test (reference value: 0); format: functional
Mus musculus [3] = experiment: Neuroprotective activity in 5XFAD mouse assessed as increase in SOD1 protein level at 5 mg/kg/day, po for 4 weeks by Western blot analysis; format: functional, organism-based
In short: (§2)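 Hippocampal lysates, with protease and phosphatase inhibitors, from 8-month-old male 5XFAD mice after 4 weeks at 5 mg/kg/day in drinking water. 15 μg protein resolved on 8-12% SDS-PAGE and blotted to PVDF. Blocked 1 h, primary antibody overnight at 4°C, HRP secondary, ECL detection. Values expressed as % of Wt control. n = 4 per group.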

Mus musculus [4] = experiment: Neuroprotective activity in 5XFAD mouse assessed as increase in NRF2 protein level at 5 mg/kg/day, po for 4 weeks by Western blot analysis; format: functional, organism-based; in short: as §2
Mus musculus [5] = experiment: Neuroprotective activity in 5XFAD mouse assessed as distance in zone-center at 5 mg/kg/day, po for 4 weeks by open field test (reference value: 87.64+/-8.21 cm); format: functional
Mus musculus [6] = experiment: Neuroprotective activity in 5XFAD mouse assessed as increase in synaptophysin protein level at 5 mg/kg/day, po for 4 weeks by Western blot analysis; format: functional, organism-based; in short: as §2
Mus musculus [7] = experiment: Neuroprotective activity in 5XFAD mouse assessed as reduction in H3K9me2 level at 5 mg/kg/day, po for 4 weeks by Western blot analysis; format: functional, organism-based; in short: as §2
Mus musculus [8] = experiment: Anti-neuro inflammatory activity in 5XFAD mouse assessed as reduction in TNF-alpha mRNA expression at 5 mg/kg/day, po for 4 weeks by RT-PCR analysis; format: functional, organism-based; in short: as §1
Mus musculus [9] = experiment: Neuroprotective activity in 5XFAD mouse assessed as restoration of locomotor activity at 5 mg/kg/day, po for 4 weeks by open field test (reference value: 1672.36+/-68.84 cm); format: functional
Mus musculus [10] = experiment: Neuroprotective activity in 5XFAD mouse assessed as defecations at 5 mg/kg/day, po for 4 weeks by open field test (reference value: 0.80+/-0.20 No_Unit); format: functional
Mus musculus [11] = experiment: Neuroprotective activity in 5XFAD mouse model assessed as reduced cognitive deficit in long term memory at 5 mg/kg/day, po for 4 weeks by novel object recognition test; format: functional, organism-based
In short: (§3)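 8-month-old male 5XFAD mice after 4 weeks of 5 mg/kg/day in drinking water. Two-arm 90° maze, habituated 10 min/day for 3 days. 10 min acquisition with two identical objects, then one object replaced after 2 h (short-term) or 24 h (long-term). DI = (TN−TO)/(TN+TO), exploration ≤2 cm. Objects counterbalanced.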

Mus musculus [12] = experiment: Neuroprotective activity in 5XFAD mouse assessed as increase in grooming at 5 mg/kg/day, po for 4 weeks by open field test (reference value: 1.2+/-0.25); format: functional
Mus musculus [13] = experiment: Neuroprotective activity in 5XFAD mouse assessed as no change in Mcp1 mRNA expression at 5 mg/kg/day, po for 4 weeks by RT-PCR analysis; format: functional, organism-based; in short: as §1
Mus musculus [14] = experiment: Neuroprotective activity in 5XFAD mouse model assessed as reduced cognitive deficit in short term memory at 5 mg/kg/day, po for 4 weeks by novel object recognition test; format: functional, organism-based; in short: as §3
Mus musculus [15] = experiment: Neuroprotective activity in 5XFAD mouse assessed as increase in BDNF protein level at 5 mg/kg/day, po for 4 weeks by Western blot analysis; format: functional, organism-based; in short: as §2
Mus musculus [16] = experiment: Neuroprotective activity in 5XFAD mouse assessed as reduction in GFAP protein level by measuring fluorescence intensity at 5 mg/kg/day, po for 4 weeks by immunostaining analysis; format: functional, organism-based
Mus musculus [17] = experiment: Antialzheimer activity in 5XFAD mouse model assessed as increase in 5-hmC global level in DNA at 5 mg/kg/day, po for 4 weeks
Mus musculus [18] = experiment: Neuroprotective activity in 5XFAD mouse assessed as no change in IBA1 protein level at 5 mg/kg/day, po for 4 weeks by immunostaining analysis; format: functional, organism-based
Mus musculus [19] = experiment: Anti-neuro inflammatory activity in 5XFAD mouse assessed as Cxcl10 mRNA expression at 5 mg/kg/day, po for 4 weeks by RT-PCR analysis; format: functional, organism-based; in short: as §1
Mus musculus [20] = experiment: Antioxidant activity in 5XFAD mouse hippocampus assessed as decrease in ROS level at 5 mg/kg/day, po for 4 weeks; format: functional, organism-based
In short: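 Hippocampal homogenates from 8-month-old male 5XFAD mice after 4 weeks of 5 mg/kg/day in drinking water (cyclodextrin vehicle). H2O2 concentration measured with a hydrogen peroxide assay kit as an oxidative stress index. n = 3 per group, mean ± SEM.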

Mus musculus [21] = experiment: Neuroprotective activity in 5XFAD mouse assessed as increase in Hmox1 gene expression level at 5 mg/kg/day, po for 4 weeks by RT-PCR analysis; format: functional, organism-based; in short: as §1
Mus musculus [22] = experiment: Neuroprotective activity in 5XFAD mouse assessed as distance in zone-periphery at 5 mg/kg/day, po for 4 weeks by open field test (reference value: 1450.05+/-133.56 cm); format: functional
Mus musculus [23] = experiment: Neuroprotective activity in 5XFAD mouse assessed as increase in postsynaptic density protein 95 level at 5 mg/kg/day, po for 4 weeks by Western blot analysis; format: functional, organism-based; in short: as §2
Mus musculus [24] = experiment: Antialzheimer activity in 5XFAD mouse model assessed as reduction of 5-mC global level in DNA at 5 mg/kg/day, po for 4 weeks; format: functional, organism-based
In short: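 8-month-old male 5XFAD mice dosed 5 mg/kg/day via drinking water (1,8% hydroxypropyl-β-cyclodextrin vehicle), 4 weeks. Hippocampal DNA assayed for global 5-mC or 5-hmC by antibody-based ELISA-like colorimetric kit, absorbance 450 nm. Quantified against a standard curve of five control DNA dilutions (0.5–10 ng). n = 4 per group.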

Mus musculus [25] = experiment: Neuroprotective activity in 5XFAD mouse assessed as Ngf gene expression at 5 mg/kg/day, po for 4 weeks by RT-PCR analysis; format: functional, organism-based; in short: as §1
Mus musculus [26] = experiment: Neuroprotective activity in 5XFAD mouse assessed as Vgf gene expression at 5 mg/kg/day, po for 4 weeks by RT-PCR analysis; format: functional, organism-based; in short: as §1
Mus musculus [27] = experiment: Neuroprotective activity in 5XFAD mouse assessed as increase in vertical activity by measuring number of rearings at 5 mg/kg/day, po for 4 weeks by open field test (reference value: 9.9+/-0.66); format: functional
Mus musculus [28] = experiment: Neuroprotective activity in cognitive impairment of 5XFAD mouse model assessed as increase in discrimination index at 5 mg/kg/day, po for 4 weeks by novel object location test; format: functional, organism-based
In short: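 Object location task in 8-month-old male 5XFAD mice after 4 weeks of 5 mg/kg/day in drinking water. Sessions video-recorded from above. Time sniffing the relocated object (TN) versus the object in the familiar location (TO) was scored. DI = (TN-TO)/(TN+TO).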

Mus musculus [29] = experiment: Neuroprotective activity in 5XFAD mouse assessed as number of beta-amyloid plaques at 5 mg/kg/day, po for 4 weeks relative to control; format: functional
In short: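 Male 5XFAD mice, 8 months old, received 5 mg/kg/day in drinking water for 4 weeks. 30 μm brain sections rehydrated in PBS, then stained with 0.3% Thioflavin-S for 20 min at room temperature in the dark.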

Mus musculus [30] = experiment: Neuroprotective activity in 5XFAD mouse assessed as increase in GPX1 protein level at 5 mg/kg/day, po for 4 weeks by Western blot analysis; format: functional, organism-based; in short: as §2

COc1cc2c(NC3CCN(C(C)C)CC3)nc(N3CCC(F)(F)CC3)nc2cc1OCCCN1CCCC1
Activity (Mus musculus [1]): Active | Activity (Mus musculus [2]): 0 | Activity (Mus musculus [3]): Active | Activity (Mus musculus [4]): Active | Activity (Mus musculus [5]): 92.74 cm | Activity (Mus musculus [6]): Active | Activity (Mus musculus [7]): Active | Activity (Mus musculus [8]): Active | Activity (Mus musculus [9]): 2030.46 cm | Activity (Mus musculus [10]): 0.86 | Activity (Mus musculus [11]): Active | Activity (Mus musculus [12]): 3.71 | Activity (Mus musculus [13]): inactive | Activity (Mus musculus [14]): Active | Activity (Mus musculus [15]): Active | Activity (Mus musculus [16]): Active | Activity (Mus musculus [17]): Active | Activity (Mus musculus [18]): inactive | Activity (Mus musculus [19]): inactive | Activity (Mus musculus [20]): Active | Activity (Mus musculus [21]): Active | Activity (Mus musculus [22]): 1623.83 cm | Activity (Mus musculus [23]): Active | Activity (Mus musculus [24]): Active | Activity (Mus musculus [25]): Active | Activity (Mus musculus [26]): Active | Activity (Mus musculus [27]): 14.29 | Activity (Mus musculus [28]): Active | Activity (Mus musculus [29]): 45% | Activity (Mus musculus [30]): Active

Source: ChEMBL document CHEMBL5712088, “Pharmacological inhibition of G9a/GLP restores cognition and reduces oxidative stress, neuroinflammation and β-Amyloid plaques in an early-onset Alzheimer's disease mouse model” (2019)
